{"source": "paper PMC5651997", "about": "(Chemosphere, 2017)", "key": {"[1]": {"tested_on": "D. magna", "test": "48 h acute toxicity test, single chemicals", "format": "in vivo, Daphnia magna", "details": "for LC50: read-out: LC50 (μM)(95% CI)"}, "[2]": {"tested_on": "detoxification genes", "test": "RNA sequencing, differential gene expression after atrazine exposure", "format": "in vivo, Daphnia magna", "details": "40 μM atrazine, 96 h"}, "[3]": {"tested_on": "Daphnia HR96", "details": "ref Karimullina et al., 2012; cited from earlier work"}, "[4]": {"tested_on": "detoxification and sphingolipid homeostasis genes", "test": "qPCR confirmation of differential gene expression", "format": "in vivo, Daphnia magna", "details": "20 or 40 μM atrazine, 96 h, at least one of the concentrations", "how_it_was_run": "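RNA stabilised and stored at −80°C; 2 μg reverse-transcribed with MMLV. SYBR Green qPCR; efficiency from a 1:1–1:1024 dilution series of pooled untreated and treated samples; triplicate 1:15-diluted samples quantified.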"}, "[5]": {"tested_on": "D. magna", "format": "in vivo, Daphnia magna", "details": "neonates, 48 h, 40 μM atrazine"}, "[6]": {"test": "48 h acute toxicity test, single chemicals", "format": "in vivo, Daphnia magna", "details": "Daphnia magna, in vivo, LC50 (μM)(95% CI)"}, "[7]": {"details": "neonates (<24 h old), 48 h, chemical individually, (95% CI)"}, "[8]": {"details": "neonates (<24 h old), 48 h, chemical individually"}}}
{"molecule": "CC(C)(c1ccc(O)cc1)c1ccc(O)cc1", "note": "[BPA, bisphenol A]", "values": [{"measurement": "Hillslope", "setting": "[1]; [7]", "value": "−6.891 (−10.34 to −3.438)"}]}
{"molecule": "CCNc1nc(Cl)nc(NC(C)C)n1", "note": "[atrazine]", "values": [{"measurement": "logFC, GST 1", "setting": "[2]; glutathione metabolism pathway", "value": 1.33}, {"measurement": "logFC, aminopeptidase", "setting": "[2]; glutathione metabolism pathway", "value": 1.13}, {"measurement": "number of significantly down-regulated genes", "setting": "[2]; of 26,646 genes identified", "value": 441}, {"measurement": "number of significantly up-regulated genes", "setting": "[2]; of 26,646 genes identified", "value": 675}, {"measurement": "potency for activating Daphnia HR96", "setting": "[3]", "value": "greatest potency"}, {"measurement": "expression of two GSTs, cyp370a9, ADH-A and two sphingomyelinases by qPCR", "setting": "[4]", "value": "significantly up-regulated"}]}
{"molecule": "CCOP(=S)(OCC)Oc1nc(Cl)c(Cl)cc1Cl", "note": "[chlorpyrifos]", "values": [{"measurement": "Hillslope", "setting": "[1]; [7]", "value": "−2.498 (−3.795 to −1.496)"}]}
{"molecule": "O=S1OCC2C(CO1)C1(Cl)C(Cl)=C(Cl)C2(Cl)C1(Cl)Cl", "note": "(centres unmarked) [endosulfan]", "values": [{"measurement": "drop of LC50 in atrazine-containing binary mixture vs chemical alone", "setting": "[5]", "value": 60, "unit": "%"}, {"measurement": "Hillslope", "setting": "[1]; [7]", "value": "−8.310 (−10.52 to −6.098)"}]}
{"molecule": "CCCCCCCCCc1ccc(O)cc1", "note": "[p-nonylphenol]", "values": [{"measurement": "drop of LC50 in atrazine-containing binary mixture vs chemical alone", "setting": "[5]", "value": 25, "unit": "%"}, {"measurement": "Hillslope", "setting": "[1]; Daphnia magna, in vivo", "value": "−5.895 (−8.000 to −3.790)"}, {"measurement": "LC50", "setting": "[6]", "value": 1.94, "unit": "µM"}]}
{"molecule": "CCOP(=S)(OCC)Oc1ccc([N+](=O)[O-])cc1", "note": "[parathion]", "values": [{"measurement": "Hillslope", "setting": "[1]; [7]", "value": "−4.831 (−8.368 to −1.294)"}, {"measurement": "LC50", "setting": "[1]; [8]", "value": 0.0122, "unit": "µM"}]}
{"molecule": "Oc1cc(Cl)ccc1Oc1ccc(Cl)cc1Cl", "note": "[triclosan]", "values": [{"measurement": "Hillslope", "setting": "[1]; [7]", "value": "−4.365 (−6.091 to −3.083)"}, {"measurement": "LC50", "setting": "[1]; [8]", "value": 1.08, "unit": "µM"}]}
